KCNQ1 inh: human KCNQ1 channel inhibition. P51787. CHO-K1 KCNQ1, FluxOR thallium flux fluorescence; stronger effect = higher value. B-score at 10 µM. 310,000 tested, 1.3% active. AID 2642;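 active = compounds whose thallium flux B-score, printed positive for inhibition, exceeds three library SD while starting fluorescence stays within three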;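 note: channel opened by potassium depolarization with thallium stimulus after 20 min compound exposure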
KCNQ1 act: potentiates or activates the human KCNQ1 potassium channel; 310,000 tested, 0.35% active; B-score at 10 µM; AID 2648; P51787; CHO-K1 KCNQ1, thallium flux FluxOR fluorescence; stronger effect = higher value;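 active = fluorescence ratio B-score, a plate-corrected score, at least three library SD, with initial intensity B-score within 5 SD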
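Doses: Single concentration per compound, DMSO matched to controls | Test system: KCNQ1-transfected CHO-K1 cells | Timing: 90 min dye loading and 20 min compound exposure, both at room temperature | Measured by: Kinetic FluxOR thallium fluorescence, 10-s 1-Hz baseline, 110-s post-stimulus read | Medium: Assay buffer with matched DMSO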
KCC2 mod: modulates chloride dependent transport by human KCC2 | Q9H2X9 | KCC2 cells, thallium flux FluoZin-2 fluorescence | B-score of Tl+ flux slope (higher = more flux/activation; lower = inhibition) at 10 µM | 190,000 tested, 2.2% active;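 active = thallium flux slope and its plate-corrected score both differing from the plate sample mean at a set confidence after two filtering rounds, in either direction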;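 note: slope of fluorescence scaled to starting intensity during 10 to 20 s after thallium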
hERG protect: compounds protecting human hERG from proarrhythmic drug block | Q12809 | CHO-hERG, FluxOR thallium flux, dofetilide IC70 present | activation (rescue from dofetilide block), less the hit threshold, % at 10 µM | 310,000 tested, 0.51% active | AID 1511;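 active = activation above the mean of controls blocked by dofetilide plus 5 SD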;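 note: thallium influx through hERG after potassium depolarization seen as dye fluorescence rise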
Target sequence (Q12809 whole entry, looked up): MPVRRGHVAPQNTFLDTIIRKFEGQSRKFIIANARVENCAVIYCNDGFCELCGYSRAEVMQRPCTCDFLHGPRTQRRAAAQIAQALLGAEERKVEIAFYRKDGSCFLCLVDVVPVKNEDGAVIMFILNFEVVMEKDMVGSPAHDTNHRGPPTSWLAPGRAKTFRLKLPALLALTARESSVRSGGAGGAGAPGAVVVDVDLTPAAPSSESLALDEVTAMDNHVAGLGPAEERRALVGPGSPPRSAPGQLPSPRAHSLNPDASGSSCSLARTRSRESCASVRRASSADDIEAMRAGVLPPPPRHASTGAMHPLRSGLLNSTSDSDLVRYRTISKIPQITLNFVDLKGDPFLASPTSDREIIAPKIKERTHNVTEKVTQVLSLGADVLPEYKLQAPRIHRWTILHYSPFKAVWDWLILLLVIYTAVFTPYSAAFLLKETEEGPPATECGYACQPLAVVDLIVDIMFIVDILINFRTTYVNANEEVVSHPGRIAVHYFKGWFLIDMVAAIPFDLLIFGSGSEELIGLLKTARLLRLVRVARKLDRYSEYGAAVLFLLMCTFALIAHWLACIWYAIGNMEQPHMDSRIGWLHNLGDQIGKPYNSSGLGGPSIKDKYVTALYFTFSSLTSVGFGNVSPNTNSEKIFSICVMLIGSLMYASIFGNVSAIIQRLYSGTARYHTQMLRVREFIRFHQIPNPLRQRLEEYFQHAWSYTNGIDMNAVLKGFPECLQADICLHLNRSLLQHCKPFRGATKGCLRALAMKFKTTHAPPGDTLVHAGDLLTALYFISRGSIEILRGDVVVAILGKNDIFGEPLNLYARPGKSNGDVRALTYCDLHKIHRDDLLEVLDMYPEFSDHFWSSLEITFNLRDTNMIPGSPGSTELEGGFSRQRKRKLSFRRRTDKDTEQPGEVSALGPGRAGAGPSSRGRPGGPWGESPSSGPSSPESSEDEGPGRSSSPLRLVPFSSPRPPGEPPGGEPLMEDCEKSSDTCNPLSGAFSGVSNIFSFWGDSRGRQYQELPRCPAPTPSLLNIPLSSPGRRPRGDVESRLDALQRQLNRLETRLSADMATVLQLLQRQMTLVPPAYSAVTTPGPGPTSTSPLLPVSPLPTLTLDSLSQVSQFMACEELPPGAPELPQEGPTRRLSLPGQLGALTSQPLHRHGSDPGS
KCNK9 block: inhibitors of human KCNK9 two-pore domain potassium channel; Q9NPC2; 310,000 tested, 1.2% active; AID 488922; B-score at 10 µM; HEK293 KCNK9, FluxOR thallium flux fluorescence; stronger effect = lower value;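 active = ratio B-score over 3 SD below the library mean, with starting fluorescence within 5 SD of its mean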;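 note: negative B-score means less thallium flux so channel inhibition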
KCNK3 block: human KCNK3 channel inhibition, primary screen; O14649; CHO-KCNK3 thallium flux, FluxOR fluorescence; stronger effect = lower value; 340,000 tested, 0.84% active; B-score at 10 µM;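 active = B-score under library mean minus 4 SD, starting fluorescence ratio at most library mean plus 5 SD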;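 note: more negative B-score means stronger inhibition of thallium flux through KCNK3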
KCNK9 block conf: human KCNK9 inhibitor confirmation. shares compounds with KCNK9 block. HEK293 KCNK9 cells, FluxOR thallium flux fluorescence. 4,900 tested, 43% active. AID 492992. inhibition, % at 10 µM;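 active = thallium signal inhibited by more than 5 SD of the compound-free buffer control wells, on both duplicate plates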;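 note: 0% = assay buffer control wells without compound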
Kir21 sel: tests whether KCNK9 modulators also affect mouse Kir2.1. inhibition, % at 10 µM. AID 492993. 4,900 tested, 4% active. Kir2.1 cells, FluxOR thallium flux fluorescence. shares compounds with KCNK9 block;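 active = thallium signal drop more than 5 SD beyond the mean of the no-compound control wells, seen in both duplicate plates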;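 note: signal is fluorescence rise after thallium addition divided by baseline fluorescence; plate controls were assay buffer only for no effect and full block by chlorpromazine control for full effect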
KCNK9 uninduced: non-induced cell nonspecific activity of KCNK9 modulators | shares compounds with KCNK9 block | non-induced KCNK9-HEK293, FluxOR thallium flux | inhibition, % at 10 µM | 4,900 tested, 40% active;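 active = thallium signal drop beyond 5 SD of the untreated control mean, on both duplicate plates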;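 note: plate controls were buffer only IC0 wells for no effect and SID17386958 at its maximal inhibitory level for full effect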
Numbers without * were called inactive; i = inactive; . = not tested or not shown. The list is not random: actives were taken first. Their share in the collection is about 4.1%.

SMILES	KCNQ1 inh	KCNQ1 act	KCC2 mod	hERG protect	KCNK9 block	KCNK3 block	KCNK9 block conf	Kir21 sel	KCNK9 uninduced
CCOC(=O)C1=NN(C(=O)COc2ccccc2)C(O)(c2ccc(Br)cc2)C1 (stereo not given)	i	i	.	0.8	-11.4*	i	i	i	i
Oc1ccc(/C=N/n2c(COc3ccccc3)n[nH]c2=S)c(O)c1	i	i	.	-15.2	-8.3*	i	47.5%*	i	35.0%*
CC(C)Oc1cccc(C(=O)C2CCCN(Cc3cnc(N4CCCC4)s3)C2)c1 (stereo not given)	i	i	-1.43	-3.8	i	i	i	i	i
S=c1nc2ccccc2c2nc(-c3ccccc3Br)[nH]n12	i	i	.	-4.2	i	i	.	.	.
CC(C)(C)S(=O)N1Cc2cc(CO)cc(CCO)c2[C@@H]1CCO (stereo not given in full)	.	.	.	.	.	i	.	.	.
CCN1C(=O)CC(c2ccc(OC(C)C)cc2)C1=O (stereo not given)	i	i	.	-10.8	i	i	.	.	.
Clc1cccc(-c2cc3nc4c(c(NCc5ccco5)n3n2)CCCC4)c1	i	i	0.447	-11.7	-9.41*	i	29.5%*	i	32.5%*
CC(C)(C)OC(=O)NCCCCCc1nnc(SCc2ccccc2F)o1	i	i	-1.41	-7.3	i	i	i	i	i
O=C(Nc1nc2ccccc2[nH]1)c1cccc([N+](=O)[O-])c1	i	i	.	-3.8	i	i	.	.	.
O=C(CNC(=O)c1nn(Cc2ccccc2)c(=O)c2ccccc12)Nc1ccc(F)c(F)c1F	.	.	.	.	.	i	.	.	.
CCC(=O)Nc1cccc(NC(=S)NC(=O)c2cccc(C)c2)c1	i	i	0.387	-11.1	i	i	.	.	.
O=C(Nc1ccc(Cl)cc1C(=O)Nc1ccc(Br)cn1)c1ccco1	i	i	-0.434	-9.0	-11.6*	i	53.0%*	i	i
CCCCCCCCCCCC1N=C(N)NC(CCCO)=C1C(=O)OC (stereo not given)	.	.	.	.	.	i	.	.	.
CCN(CC)CC(O)COc1ccccc1C(=O)CCc1ccccc1 (stereo not given)	i	i	.	-11.1	i	i	.	.	.
COc1cc(-c2nc3cc(C)ccn3c2NC2CCCCC2)ccc1-c1ccc(C(C)=O)cc1	i	i	.	-20.2	-9.27*	i	48.5%*	i	i
COc1ccccc1CNc1cc(CSc2ccc(Cl)cc2)nc(C)n1	i	i	.	-6.2	i	i	i	46.0%*	i
CCCN(CCC)S(=O)(=O)c1ccc(C(=O)N2CCCc3ccccc32)cc1	i	i	.	-14.3	i	i	i	i	i
CC(NC(=O)/C(=C/c1cccc([N+](=O)[O-])c1)NC(=O)c1ccco1)C(=O)O (stereo not given)	i	i	0.242	-3.3	i	i	.	.	.
COc1cccc(/C=N/Nc2ccc(S(=O)(=O)O)cc2)c1O	i	i	.	-7.8	i	i	.	.	.
CCOC(=O)C1(CC2CC2)CCN(Cc2ccc3cccc(F)c3n2)CC1	i	i	-0.367	-5.9	i	i	i	i	i
COC(=O)c1ccccc1N/C=C/C(=O)c1ccc(Br)cc1	i	i	-0.0683	-3.6	-12.2*	i	43.0%*	i	38.5%*
Clc1ccccc1CN(Cc1ccco1)Cc1nnnn1C1CCCC1	i	i	-0.0236	-4.9	-9.87*	i	59.5%*	47.0%*	41.0%*
Cc1nc(-n2ncc(C#N)c2N)c2c3c(sc2n1)CCC3	i	i	.	-6.7	i	i	.	.	.
OC(COc1ccc(Cl)cc1)CN1CCN(c2cccc(Cl)c2)CC1 (stereo not given)	i	i	-0.47	-19.9	i	i	i	i	i
Cc1ccccc1OCCC(=O)Nc1cc(S(=O)(=O)N2CCOCC2)ccc1OC(C)C	i	i	.	-14.6	i	i	.	.	.
SMILES	KCNQ1 inh	KCNQ1 act	KCC2 mod	hERG protect	KCNK9 block	KCNK3 block	KCNK9 block conf	Kir21 sel	KCNK9 uninduced
COc1ccc(OC)c(-n2c(SCC(=O)Nc3cccc(S(N)(=O)=O)c3)nc3ccccc3c2=O)c1	i	i	-0.398	-9.0	-12.8*	i	56.5%*	i	34.5%*
Cc1ccsc1C(=O)N(c1nc2ccccc2s1)c1c(C)cccc1C	i	i	0.058	-0.3	i	i	.	.	.
COc1ccccc1-n1c(SCC(=O)Nc2cccc(S(N)(=O)=O)c2)nc2ccccc2c1=O	i	i	-0.425	-16.0	-8.45*	i	34.0%*	i	i
Cc1cc(C(=O)COC(=O)C2CCN(C(=O)c3ccc(Cl)cc3)CC2)c(C)n1CC1CCCO1 (stereo not given)	i	i	-0.255	-15.2	i	i	i	i	i
c1ccc(Cc2nnc(N3CCCCC3)c3ccccc23)cc1	i	i	-2.4	-4.3	i	i	i	i	i
O=C1CC(N2CCC(Cc3ccccc3)CC2)C(=O)N1CCc1ccccc1 (stereo not given)	i	i	-1.65	-1.4	i	i	i	i	i
CCCCCn1cnnc1SCC(=O)c1c(N)n(C2CC2)c(=O)[nH]c1=O	.	.	.	.	.	i	.	.	.
COc1ccccc1C(CNc1ccc(S(=O)(=O)N2CCCC2)cc1[N+](=O)[O-])N(C)C (stereo not given)	i	i	.	-6.9	i	i	.	.	.
CCCCCOC(=O)c1ccc(OC(=O)c2cncc(Br)c2)cc1	i	i	-0.0526	-2.7	i	i	.	.	.
O=C(N[C@@H](Cc1ccccc1)C(=O)N1CCC2(CC1)NCCc1[nH]cnc12)c1cccc(F)c1	i	i	.	-4.6	i	i	.	.	.
CC[C@]12c3[nH]c4cc(CCC(=O)N(C)C)ccc4c3CCN1C(=O)[C@@H](CC(=O)NCc1ccco1)C[C@@H]2C(=O)N1CCN(C(=O)C2CC2)CC1	.	.	.	.	.	i	.	.	.
Cc1ccc(-n2ncc3c2CC(C)(C)CC3NC(=O)CCc2ccc(=O)[nH]n2)cc1 (stereo not given)	i	i	.	-6.5	i	i	.	.	.
Cc1ccccc1NS(=O)(=O)c1csc(C(N)=O)c1	i	i	.	-4.0	i	i	.	.	.
CCCCCC(=O)Nc1ccccc1N1CCN(c2ccccc2)CC1	i	i	-0.556	-4.5	-12.8*	-10.5*	49.0%*	i	36.5%*

Compound activity from PubChem.
